Source: PubChem BioAssay
KCNQ1 block – inhibitors of human KCNQ1 channel, primary screen, cell-based, thallium flux, high-throughput; Potassium voltage-gated channel subfamily KQT member 1 (Homo sapiens), P51787; CHO-K1 KCNQ1, FluxOR thallium flux fluorescence; hits give high values; B-score at 10 µM; 1.3% of 310,000 active; AID 2642, 2010;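 active = compounds whose thallium flux B-score, printed positive for inhibition, exceeds three library SD while starting fluorescence stays within three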;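 note: channel opened by potassium depolarization with thallium stimulus after 20 min compound exposure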
KCNK9 inh – KCNK9 potassium channel inhibitors, primary screen, HEK293 cells, thallium flux; 1.2% of 310,000 active; B-score at 10 µM; Potassium channel subfamily K member 9 (Homo sapiens), Q9NPC2; FluxOR thallium flux fluorescence; hits give low values;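 active = ratio B-score over 3 SD below the library mean, with starting fluorescence within 5 SD of its mean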;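 note: negative B-score means less thallium flux so channel inhibition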
KCNQ1 pot – potentiators or activators of KCNQ1 channel, primary screen, cell-based, thallium flux, high-throughput. Potassium voltage-gated channel subfamily KQT member 1 (Homo sapiens), P51787. CHO-K1 KCNQ1, thallium flux FluxOR fluorescence; hits give high values. B-score at 10 µM. 0.35% of 310,000 active;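 active = fluorescence ratio B-score, a plate-corrected score, at least three library SD, with initial intensity B-score within 5 SD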
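Material: CHO-K1 cells stably expressing KCNQ1. Medium: assay buffer for compound exposure, DMSO matched across wells. Reagent: K+/Tl+ depolarizing stimulus. Compound dosing: single-concentration screen. Times: 37 °C overnight plating, 90-min dark dye load, 20-min compound pretreatment. Technique: FluxOR Tl+ flux fluorescence.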
KCNK3 inh – human KCNK3 channel inhibitors, primary screen, CHO cells, FluxOR thallium flux, B-score | B-score at 10 µM | FluxOR fluorescence; hits give low values | Potassium channel subfamily K member 3 (Homo sapiens), O14649 | 0.84% of 340,000 active;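 active = B-score under library mean minus 4 SD, starting fluorescence ratio at most library mean plus 5 SD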;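 note: more negative B-score means stronger inhibition of thallium flux through KCNK3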
KCC2 mod – KCC2 cotransporter modulators, thallium flux, primary screen, cell-based, HEK293 KCC2, FluoZin-2 fluorescence, MLSMR; Solute carrier family 12 member 5 (Homo sapiens), Q9H2X9; B-score of Tl+ flux slope (higher = more flux/activation; lower = inhibition) at 10 µM; AID 1456, 2008; KCC2 cells, thallium flux FluoZin-2 fluorescence; 2.2% of 190,000 active;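 active = thallium flux slope and its plate-corrected score both differing from the plate sample mean at a set confidence after two filtering rounds, in either direction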;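 note: slope of fluorescence scaled to starting intensity during 10 to 20 s after thallium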
Target sequence (Q9H2X9 whole entry, looked up): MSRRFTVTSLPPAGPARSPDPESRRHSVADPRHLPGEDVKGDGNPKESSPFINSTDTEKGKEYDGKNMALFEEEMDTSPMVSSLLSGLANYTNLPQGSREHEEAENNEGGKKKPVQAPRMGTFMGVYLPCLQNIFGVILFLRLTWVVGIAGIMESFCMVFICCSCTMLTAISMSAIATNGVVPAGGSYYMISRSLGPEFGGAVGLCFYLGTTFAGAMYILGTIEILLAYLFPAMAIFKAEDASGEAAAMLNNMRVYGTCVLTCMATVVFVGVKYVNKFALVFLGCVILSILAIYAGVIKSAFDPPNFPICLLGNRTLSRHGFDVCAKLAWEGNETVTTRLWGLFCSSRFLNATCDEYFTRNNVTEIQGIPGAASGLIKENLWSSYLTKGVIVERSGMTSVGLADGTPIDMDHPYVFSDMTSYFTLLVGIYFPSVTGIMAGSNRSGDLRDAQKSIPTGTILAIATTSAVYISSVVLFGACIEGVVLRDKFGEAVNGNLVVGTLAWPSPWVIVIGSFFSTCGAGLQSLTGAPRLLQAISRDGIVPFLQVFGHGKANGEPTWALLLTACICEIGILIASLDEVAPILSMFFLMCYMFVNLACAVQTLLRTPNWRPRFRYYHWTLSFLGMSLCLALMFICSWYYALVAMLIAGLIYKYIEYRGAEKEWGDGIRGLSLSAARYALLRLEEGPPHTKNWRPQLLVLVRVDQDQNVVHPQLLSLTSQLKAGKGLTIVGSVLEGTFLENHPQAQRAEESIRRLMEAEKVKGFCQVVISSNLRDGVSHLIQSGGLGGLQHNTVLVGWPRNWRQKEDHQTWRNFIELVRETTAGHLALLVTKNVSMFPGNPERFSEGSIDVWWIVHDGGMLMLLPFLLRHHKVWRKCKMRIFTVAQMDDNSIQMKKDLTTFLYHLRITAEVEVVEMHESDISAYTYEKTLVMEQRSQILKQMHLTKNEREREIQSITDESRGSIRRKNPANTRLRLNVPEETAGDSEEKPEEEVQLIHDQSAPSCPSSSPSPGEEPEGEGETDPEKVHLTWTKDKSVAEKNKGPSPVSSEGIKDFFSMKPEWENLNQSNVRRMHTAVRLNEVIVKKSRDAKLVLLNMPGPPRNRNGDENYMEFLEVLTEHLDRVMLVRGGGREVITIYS
hERG protect – hERG rescue from dofetilide block, primary screen, cell-based, CHO-hERG, FluxOR thallium flux, dofetilide IC70. Voltage-gated inwardly rectifying potassium channel KCNH2 (Homo sapiens), Q12809. dofetilide IC70 present. 0.51% of 310,000 active. activation (rescue from dofetilide block), less the hit threshold, % at 10 µM;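 active = activation above the mean of controls blocked by dofetilide plus 5 SD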;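 note: thallium influx through hERG after potassium depolarization seen as dye fluorescence rise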
KCNK9 block conf – KCNK9 potassium channel inhibitors, confirmation, HEK293 cells, thallium flux, duplicate. shares compounds with KCNK9 inh. FluxOR thallium flux fluorescence. inhibition, % at 10 µM. 43% of 4,900 active;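 active = thallium signal inhibited by more than 5 SD of the compound-free buffer control wells, on both duplicate plates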;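 note: 0% = assay buffer control wells without compound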
Kir2-1 spec – mouse Kir2.1 channel inhibition, confirmation, selectivity assay for KCNK9 modulator project, cell-based, HEK293, thallium flux; shares compounds with KCNK9 inh; Kir2.1 cells, FluxOR thallium flux fluorescence; inhibition, % at 10 µM; 4% of 4,900 active; AID 492993, 2010;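 active = thallium signal drop more than 5 SD beyond the mean of the no-compound control wells, seen in both duplicate plates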;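 note: signal is fluorescence rise after thallium addition divided by baseline fluorescence; plate controls were assay buffer only for no effect and full block by chlorpromazine control for full effect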
KCNK9 uninduced – thallium flux in non-induced HEK293 cells, confirmation, counter-screen for KCNK9 inhibitor project, cell-based, second counter screen, non-induced KCNK9-HEK293 | shares compounds with KCNK9 inh | FluxOR thallium flux | inhibition, % at 10 µM | 40% of 4,900 active | AID 492997, 2010;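 active = thallium signal drop beyond 5 SD of the untreated control mean, on both duplicate plates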;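 note: plate controls were buffer only IC0 wells for no effect and SID17386958 at its maximal inhibitory level for full effect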
An asterisk follows results filed as active; i = inactive; · = no result shown. This is a sample that favours compounds with a hit; in the whole collection about 4.1% have one here.

SMILES	KCNQ1 block	KCNK9 inh	KCNQ1 pot	KCNK3 inh	KCC2 mod	hERG protect	KCNK9 block conf	Kir2-1 spec	KCNK9 uninduced
C/C(Cc1ccccc1)=N\NC(=O)CNC(=O)c1ccc(Cl)cc1	i	i	i	i	-0.36	-8	·	·	·
O=C(CSc1ccc(Cl)cc1)NC1CCCc2ccccc21 (centres undefined)	i	i	i	i	-0.83	-5	·	·	·
Cc1ccc(S(=O)(=O)NN2C(=O)/C(=C/c3ccc(F)cc3)SC2=S)cc1	i	i	i	i	·	-2	·	·	·
CSC(=NS(=O)(=O)c1ccc(N)cc1)NS(=O)(=O)c1cccs1	·	·	·	i	·	·	·	·	·
Cc1cc2ccccn2c1C(=O)c1nc(NCc2ccccc2)ncc1Cl	i	i	i	i	-0.094	-7	i	i	26%*
CCOc1cc(CN2CCCC(C(=O)c3cccc(C(F)(F)F)c3)C2)ccc1O (centres undefined)	i	i	i	i	-0.037	-20	i	i	i
CCOC(=O)C1CCN(C(=O)c2ccc(NS(=O)(=O)c3ccc4[nH]c(=O)[nH]c4c3)cc2)CC1	·	·	·	i	·	·	·	·	·
CC1(C)CC(C(CCN(Cc2ccccc2)C(=O)c2ccco2)c2ccc(F)cc2)CCO1 (centres undefined)	i	-10*	i	i	-2.3	-13	67%*	i	50%*
CC(=O)Nc1ccc(S(=O)(=O)N2CCN(C(=O)c3ncoc3-c3ccc(C)cc3)CC2)cc1	i	i	i	i	·	-9	·	·	·
COc1cc(N=c2ssnc2Cl)c(OC)cc1Cl	i	i	i	i	0.78	-20	i	i	i
CCCC[C@@H]1C[C@H]1[C@@H](NC(=O)c1cccs1)c1ccc(Cl)cc1	10*	-11*	i	·	-0.22	-23	52%*	i	50%*
C=C1CC2C(=O)N(Cc3ccccc3)C(C(=O)OCC)(C(=O)OCC)C1N2C(=O)OC(C)(C)C (centres undefined)	i	-12*	i	i	·	-9	47%*	i	37%*
COC(=O)CC1(C(=O)OC)Oc2ccc(Br)cc2C(=O)N1c1cc(Cl)c(Cl)cc1Cl (centres undefined)	i	-8.6*	i	i	-0.42	-11	25%*	i	42%*
COc1ccc(/C=C(/CC(=O)NCc2ccc(Cl)cc2)c2nc3ccccc3s2)cc1	i	-19*	i	i	0.066	-6	66%*	i	46%*
COc1ccc(-c2noc(CN3CCN(c4ccccc4F)CC3)n2)cc1OC	i	i	i	i	-0.00079	-8	i	i	i
Cc1ccc(NC(=O)c2ccc(Cl)c(S(=O)(=O)Nc3c(C)n(C)n(-c4ccccc4)c3=O)c2)cc1Cl	·	·	·	i	·	·	·	·	·
CCOc1[nH]n(-c2ccc(Cl)cc2)c(=O)c1C=Nc1ccc(Cl)cc1	i	i	i	i	0.42	-10	·	·	·
C#CCOCCOCCOCCNc1nc(N2CCN(C(=O)Cn3cc(CCO)nn3)CC2)nc(N2CCN(C(=O)[C@H](Cc3ccc(O)cc3)n3cc(CCO)nn3)CC2)n1	·	·	·	i	·	·	·	·	·
COc1ccc(/C=C2/S/C(=N/S(=O)(=O)Cc3ccccc3)NC2=O)cc1OC	i	i	i	i	-5.4	-19	·	·	·
CCN1C(=O)C2(Nc3ccccc3-c3nc4ccccc4n32)c2cc(OC)ccc21 (centres undefined)	i	-15*	i	i	·	-13	58%*	i	24%*
Cc1ccc2c(c1)N(C(=O)CCC(=O)NCc1cccc(Br)c1)CC(C)O2 (centres undefined)	i	i	i	i	·	-15	i	i	i
CCCCCCCn1c2c(c(=N)c3c1CCC3)CCCC2	6*	-9.9*	i	i	-0.27	-28	70%*	78%*	36%*
CCOC(=O)c1c(C)n(-c2ccc(C)cc2)c2c(C(C(C)=O)C(=O)O)c(Br)c(O)c(O)c12 (centres undefined)	i	i	i	i	-0.0037	-10	·	·	·
CN(C(=O)c1cc2n(n1)C(C(F)(F)F)CC(c1ccco1)N2)c1ccc(OC(F)(F)F)cc1 (centres undefined)	i	i	i	i	·	-6	·	·	·
Cc1ccc(-c2ccc(C(=O)Nc3ccccc3)o2)c2ccccc12	6*	i	i	i	0.52	-17	i	i	i
SMILES	KCNQ1 block	KCNK9 inh	KCNQ1 pot	KCNK3 inh	KCC2 mod	hERG protect	KCNK9 block conf	Kir2-1 spec	KCNK9 uninduced
CC(=O)Nc1ccc(C(=O)OCC(=O)Nc2ccccc2F)cc1	i	i	i	i	-0.24	-8	·	·	·
CC(C)CN(C(=O)c1ccc(F)cc1F)c1c(N)n(CC(C)C)c(=O)[nH]c1=O	i	i	i	i	·	-12	·	·	·
CCOC(=O)[C@@H]1[C@H]2COc3ccc(Br)cc3[C@H]2N2C(=O)N(c3cccc(Cl)c3)C(=O)[C@]12C	i	-11*	i	i	·	-8	73%*	i	28%*
CC(=O)N1N=C(c2ccc(C)cc2)OC1c1ccc(C(C)C)cc1 (centres undefined)	i	i	i	i	·	-9	i	i	30%*
COc1ccc(C(=O)CSc2nc(C(C)(C)C)nc3ccccc23)cc1	i	-10*	i	i	0.8	-4	46%*	35%*	30%*
O=C(O)c1ccc(CSc2nc(-c3ccccc3)cc(C(F)(F)F)n2)cc1	i	i	i	i	-2	-6	i	i	i
Cc1ccc(NC(=O)CN(C)C(=O)c2cc(-c3cccs3)nn2-c2ccccc2)cc1	·	·	·	i	·	·	·	·	·
CN(CCNC(=O)c1c[nH]c2c1ccc1ccccc12)CCNC(=O)c1c[nH]c2c1ccc1ccccc12	·	·	·	i	·	·	·	·	·
COc1cc(NS(=O)(=O)c2ccc(NC(=O)Cc3ccccc3)cc2)nc(OC)n1	i	i	i	i	·	-6	·	·	·
